The text below walks through data of publication PMC5125022 (ACS chemical neuroscience, 2016).

Values joined by “and” are separate entries in the source; they are usually repeats but may differ in a detail not shown here. Equal entries are not always repeated. Where two headings read alike, the source gives them in different places.

As usually defined, the EC50 is the concentration giving half of the maximal effect.

The test system of assay [1] is Swiss Webster mice. Put plainly: Charcoal gavage intestinal motility assay. Format: in vivo, mouse.
Assay [2] relates to Swiss Webster mice. The assay can be described thus: Colonic bead expulsion assay. Format: in vivo, mouse.
Assay [3] concerns Swiss Webster mice. The assay can be described thus: Warm water tail immersion. Format: in vivo, mouse.
The target in assay [4] is T1, KOR (Homo sapiens, UniProt P41145). Put plainly: [35S]GTPγS-binding assay in KOR-expressing CHO cell line. The assay is classed as biochemical. The essentials: (§1)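 CHO-cell membranes expressing DOR or KOR (10 µg protein) were incubated for 90 min at 30 °C in assay buffer. The mix held 10 µM GDP, 0.1 nM [35S]GTPγS, and varying test compound or a 3 µM full-agonist reference (SNC80 for DOR, U50,488H for KOR). Nonspecific binding used 10 µM unlabeled GTPγS. Reactions were stopped by rapid vacuum filtration through glass-fibre filters, and bound radioactivity was read by liquid scintillation. Assays ran in triplicate, with 3 independent determinations. EC50 and Emax came from nonlinear one-site fits.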

The test system of assay [5] is circular muscle of the mouse colon. Format: cell-based. As to conditions: for Inhibition of morphine-induced contractions: 1 nM antagonist, distal or proximal colon, data not shown; for Antagonism of morphine effects: Figure 6A; for Contractions induced by compound alone: concentrations up to 30 μM, distal and proximal colon preparations.
The subject of assay [6] is Swiss Webster mice. Put plainly: Acetic acid induced writhing assay. The assay is classed as in vivo, mouse. (An intraperitoneal irritant provokes the stretching counted in writhing tests.)
For assay [7], the system named is Longitudinal Muscle Myenteric Plexus (LMMP) preparations from the guinea pig ileum. The assay can be described thus: Electrical field stimulated contractions in LMMP preparations. Format: cell-based. Particulars: Figure 8A.
Assay [8] deals with DOR (Homo sapiens, UniProt P41143). The assay can be described thus: [35S]GTPγS-binding assay in DOR-expressing CHO cell line. The assay is classed as biochemical. The method in brief:
as §1
(In general: GTPγS is a poorly hydrolysed GTP analogue; its binding reports G protein activation.)

Assay [9] has as its target T2, MOR (Mus musculus, UniProt P42866). Put plainly: [35S]GTPγS-binding assay in low MOR-expressing CHO cell line. The assay is classed as biochemical. The essentials: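 Low-MOR-expressing CHO cell material was incubated for 90 min at 30 °C with varying test compound or 3 µM DAMGO (full-agonist reference). Nonspecific binding used 10 µM unlabeled GTPγS. Reactions were stopped by GF/B vacuum filtration, and bound radioactivity was read by scintillation counting. Triplicates gave 3 independent determinations. EC50 and Emax came from nonlinear one-site fits.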

Assay [10] has as its target T1, KOR. Put plainly: Competitive radioligand binding, KOR. As to conditions: ratio of Ki KOR / Ki MOR. The essentials: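 Membranes from CHO cells stably expressing a single opioid receptor were incubated with test compound at various concentrations and either [3H]naloxone (MOR) or [3H]norBNI (KOR) for 1 h at 30 °C. Specific binding was the difference between binding without and with 10 µM naltrexone. IC50 came from linear regression of Hill plots, and Ki from Cheng-Prusoff. Selectivity is the KOR Ki/MOR Ki ratio, from three independent experiments.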

The target in assay [11] is T1, KOR. As to conditions: ref 9b, cited from earlier work.
Assay [12] has as its target T2, MOR. As to conditions: Emax relative to full agonist DAMGO (100%), ref 9b; cited from earlier work.
Setting [13] is: Emax relative to full agonist U50,488H (100%).
[14] abbreviates: 10 nM antagonist, proximal colon, Figure 6C.
Where [15] appears, read: 100 nM antagonist, distal colon, Figure 6B.

In the case of `CN1CC[C@]23c4c5ccc(O)c4O[C@H]2[C@@H](O)C=C[C@H]3[C@H]1C5` [morphine, Morphine, reference compound], in assay [1] (mouse, in vivo), the “Decrease of intestinal motility” value is recorded as 3 fold. In [2] (mouse, in vivo), this compound gave a Bead expulsion time of 75 min. In assay [3] (mouse, in vivo), the Antinociception entry is reported as “dose dependently induced antinociception”.

In the case of “1-Benzyl-17-Cyclopropylmethyl-3,14β-dihydroxy-4,5α-epoxy-6β-[(4'-pyridyl)acetamido]morphinan [BNAP]”, the “% max of agonist” value in assay [4] (setting [13]) is 45.9 ± 1.7%; in assay [8] (Emax relative to full agonist SNC80 (100%)), 9.2 ± 2.2%; in assay [9] (Emax relative to full agonist DAMGO (100%)), 14.6% and 14.6 ± 0.9%. The EC50 in assay [4] ([35S]GTPγS binding) is 2.9 ± 1.1 nM; in assay [8] ([35S]GTPγS binding), 108 ± 69 nM; in [9] ([35S]GTPγS binding), 4.84 nM and 4.8 nM. Moreover, the “Inhibition of morphine-induced contractions” value in assay [5] is “neither NAP nor BNAP showed significant inhibition”. For the same compound, the “Antagonism of morphine effects” value in [5] (10 nM antagonist, distal colon) was “neither NAP nor BNAP showed significant antagonism”. Further, the figures for the “Morphine pD2 in the presence of antagonist” value in assay [5] (setting [14]) and in [5] (setting [15]) were 5.9 and 5.2, respectively. The “Change of morphine pD2 on raising the antagonist concentration” value in assay [5] (100 nM versus 10 nM antagonist, proximal colon) is given as “no further reduction of the morphine pD2”. For the same compound, in assay [5], the “Contractions induced by compound alone” value was “Neither BNAP nor NAP alone at concentrations up to 30 μM induced contractions”. Besides, the “Activity in hypernociceptive model of visceral pain” value in [6] (mice with 5-day 75 mg morphine pellet, Figure 9B) was “active at three fold lower concentration”. Besides, the Number of writhes entry in assay [6] (s.c., naive mice, Figure 9A) is “dose dependently reduced the number of writhes”. Moreover, in [7], the “pIC50 for inhibition of EFS contractions” value came to 7.86 ± 0.07. The “Decrease of intestinal motility” value in assay [1] (charcoal gavage, mice, Figure 7B) amounted to 1.5 fold. Further, the “Reversal of morphine induced inhibition of intestinal motility” value in assay [1] (mice) is “unable to reverse morphine induced inhibition of intestinal motility”. The compound further yielded a Bead expulsion time in assay [2] (BNAP alone 10 mg/kg, mice (naive 17 min)) of 43 min. Also, in [2] (given with morphine or 5 or 15 min before morphine), the “Antagonism of morphine's effect on bead expulsion” value is listed as “no significant antagonism of morphine's effects was observed”. Further, the “Antinociceptive effect of compound alone” value is reported as “did not produce significant antinociception” in assay [3] (1.0 μg/5 μL ICV, compared to morphine alone, mice, Figure 4) and “did not produce significant antinociceptive effects” in [3] (10 mg/kg s.c., mice, Figure 3). Also, the “Antagonism of morphine antinociception” value in assay [3] (10 mg/kg s.c., any morphine dose tested, mice, Figure 3) was “did not significantly antagonize morphine antinociception”. For the same compound, in assay [3] (ICV, increasing concentrations, mice, Figure 4), the “Reversal of morphine antinociception” value is “dose dependent reversal of morphine antinociception”. Moreover, the “Dose giving complete reversal of morphine antinociception” value in [3] (ICV, mice, Figure 4) came out at 0.3 μg/5 μL. Also, the “Selectivity (κ/μ)” value in assay [10] is 4.6 (κ/μ).

In the case of DAMGO [reference compound], the “pIC50 for inhibition of EFS contractions” value in assay [7] was found to be 7.67 ± 0.03.

On to `O=C(N[C@@H]1CC[C@@]2(O)[C@H]3Cc4ccc(O)c5c4[C@@]2(CCN3CC2CC2)[C@H]1O5)c1ccncc1` [NAP, 17-Cyclopropylmethyl-3,14beta-dihydroxy-4,5alpha-epoxy-6beta-(4'-pyridylcarboxamido)morphinan, reference compound], for which the “% max of agonist” value was 45.5 ± 4.4% in assay [11] (setting [13]); 22.72 ± 0.84% and 22.7 ± 0.8% in assay [12]. Besides, the half-maximal effective concentration (EC50) in assay [11] ([35S]GTPγS binding) was 28.8 ± 14.4 nM. In addition, in assay [5], the “Inhibition of morphine-induced contractions” value is “neither NAP nor BNAP showed significant inhibition”. Also, in assay [5] (10 nM antagonist, distal colon), the “Antagonism of morphine effects” value was “neither NAP nor BNAP showed significant antagonism”. Moreover, the figures for the “Morphine pD2 in the presence of antagonist” value in assay [5] (setting [14]) and in assay [5] (setting [15]) were 5.9 and 5.3, respectively. Besides, the “Contractions induced by compound alone” value in [5] was “Neither BNAP nor NAP alone at concentrations up to 30 μM induced contractions”.
